Assay results from ChEMBL document CHEMBL1275484, “Rifampin and rifaximin resistance in clinical isolates of Clostridium difficile” (Antimicrob Agents Chemother, 2008).
In brackets after ≈: the same amount, converted by molar mass.

Columns and labels:
Format in all cases: functional
[1] = test system: Clostridioides difficile; assay: Antimicrobial activity against Clostridium difficile isolate 43 by agar dilution method
Summary of the method: (§1)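 CLSI reference agar dilution method for anaerobes, with endpoints read per guideline M11-A7. Rifaximin was dissolved in methanol, diluted in 0.1 M phosphate buffer (pH 7.4) with 0.45% SDS, and tested at 0.0009–256 μg/ml. Rifampin was dissolved in methanol, diluted in water, and tested at 0.00001–256 μg/ml. C. difficile ATCC […] served as control. Isolates were typed by HindIII REA.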

[2] = test system: Clostridioides difficile; assay: Antimicrobial activity against Clostridium difficile isolate 45 by Etest
Summary of the method: (§2)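 Rifampin Etest strips were run on brucella blood agar following the manufacturer's instructions to give an MIC. Clinical isolates were typed by HindIII REA.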

[3] = test system: Clostridioides difficile; assay: Antimicrobial activity against Clostridium difficile isolate 58 by agar dilution method; summary of the method: as §1
[4] = test system: Clostridioides difficile; assay: Antimicrobial activity against Clostridium difficile isolate 33 by agar dilution method
Summary of the method: (§3)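 MIC by CLSI reference agar dilution for anaerobes, with endpoints read per M11-A7 and C. difficile […] as control. Rifaximin was dissolved in methanol, diluted in 0.1 M phosphate buffer pH 7.4 plus 0.45% SDS, and tested at 0.0009–256 μg/ml. Rifampin was dissolved in methanol, diluted in water, and tested at 0.00001–256 μg/ml.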

[5] = test system: Clostridioides difficile; assay: Antimicrobial activity against rifaximin-resistant Clostridium difficile isolate 50 expressing RpoB R505K mutant by agar dilution method
Summary of the method: (§4)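 MICs were found by the CLSI reference agar dilution method for anaerobes, with endpoints read per M11-A7 and C. difficile […] as control. Rifaximin was dissolved in methanol, diluted in 0.1 M phosphate buffer pH 7.4 with 0.45% SDS, and tested at 0.0009–256 μg/ml. Rifampin was dissolved in methanol, diluted in water, and tested at 0.00001–256 μg/ml.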

[6] = test system: Clostridioides difficile; assay: Antimicrobial activity against Clostridium difficile isolate 72 by Etest
Summary of the method: (§5)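 Rifampin MIC by Etest on brucella blood agar, run per the strip manufacturer's instructions, against clinical isolates typed by HindIII REA.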

[7] = test system: Clostridioides difficile; assay: Antimicrobial activity against rifaximin-resistant Clostridium difficile isolate 26 expressing RpoB R505K mutant by agar dilution method; summary of the method: as §4
[8] = test system: Clostridioides difficile; assay: Antimicrobial activity against rifaximin-resistant Clostridium difficile isolate 68 expressing RpoB H502Y mutant by agar dilution method; summary of the method: as §4
[9] = test system: Clostridioides difficile; assay: Antimicrobial activity against Clostridium difficile isolate 51 by Etest; summary of the method: as §2
[10] = test system: Clostridioides difficile; assay: Antimicrobial activity against Clostridium difficile isolate 7 by Etest; summary of the method: as §5
[11] = test system: Clostridioides difficile; assay: Antimicrobial activity against Clostridium difficile isolate 15 by Etest
Summary of the method: (§6)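 Rifampin MIC by Etest strip on brucella blood agar, run per the strip maker's instructions. Isolates were HindIII REA-typed clinical C. difficile.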

[12] = test system: Clostridioides difficile; assay: Antimicrobial activity against Clostridium difficile isolate 39 by agar dilution method; summary of the method: as §1
[13] = test system: Clostridioides difficile; assay: Antimicrobial activity against Clostridium difficile isolate 42 by Etest; summary of the method: as §2
[14] = test system: Clostridioides difficile; assay: Antimicrobial activity against Clostridium difficile isolate 60 by agar dilution method; summary of the method: as §1
[15] = test system: Clostridioides difficile; assay: Antimicrobial activity against Clostridium difficile isolate 47 by Etest; summary of the method: as §2
[16] = test system: Clostridioides difficile; assay: Antimicrobial activity against Clostridium difficile isolate 70 by agar dilution method
Summary of the method: (§7)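 CLSI reference agar dilution for anaerobes, with endpoints read per guideline M11-A7. Rifaximin was dissolved in methanol, diluted in 0.1 M phosphate buffer pH 7.4 with 0.45% SDS, and tested at 0.0009–256 μg/ml. Rifampin was dissolved in methanol, diluted in water, and tested at 0.00001–256 μg/ml. Control strain: C. difficile ATCC […]. Isolates were typed by HindIII REA.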

[17] = test system: Clostridioides difficile; assay: Antimicrobial activity against rifaximin-resistant Clostridium difficile isolate 67 expressing RpoB H502N and R505K mutants by Etest
Summary of the method: (§8)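 Rifampin Etest on clinical C. difficile isolates typed by HindIII REA, run per the strip manufacturer's instructions on brucella blood agar, with the MIC read from the strip.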

[18] = test system: Clostridioides difficile; assay: Antimicrobial activity against Clostridium difficile isolate 25 by Etest; summary of the method: as §6
[19] = test system: Clostridioides difficile; assay: Antimicrobial activity against Clostridium difficile isolate 57 by Etest; summary of the method: as §2
[20] = test system: Clostridioides difficile; assay: Antimicrobial activity against Clostridium difficile isolate 9 by agar dilution method; summary of the method: as §7
[21] = test system: Clostridioides difficile; assay: Antimicrobial activity against Clostridium difficile isolate 3 by Etest; summary of the method: as §6
[22] = test system: Clostridioides difficile; assay: Antimicrobial activity against Clostridium difficile isolate 49 by Etest; summary of the method: as §2
[23] = test system: Clostridioides difficile; assay: Antimicrobial activity against Clostridium difficile isolate 23 by agar dilution method; summary of the method: as §3
[24] = test system: Clostridioides difficile; assay: Antimicrobial activity against Clostridium difficile isolate 10 by agar dilution method; summary of the method: as §3
[25] = test system: Clostridioides difficile; assay: Antimicrobial activity against rifaximin-resistant Clostridium difficile isolate 22 expressing RpoB H502N and R505K mutants by Etest; summary of the method: as §8
[26] = test system: Clostridioides difficile; assay: Antimicrobial activity against Clostridium difficile isolate 71 by Etest; summary of the method: as §5
[27] = test system: Clostridioides difficile; assay: Antimicrobial activity against Clostridium difficile isolate 6 by agar dilution method; summary of the method: as §1
[28] = test system: Clostridioides difficile; assay: Antimicrobial activity against Clostridium difficile isolate 74 by Etest; summary of the method: as §5
[29] = test system: Clostridioides difficile; assay: Antimicrobial activity against Clostridium difficile isolate 79 by Etest; summary of the method: as §5
[30] = test system: Clostridioides difficile; assay: Antimicrobial activity against Clostridium difficile isolate 20 by Etest; summary of the method: as §6
[31] = test system: Clostridioides difficile; assay: Antimicrobial activity against rifaximin-resistant Clostridium difficile isolate 18 expressing RpoB R505K mutant by agar dilution method; summary of the method: as §4
[32] = test system: Clostridioides difficile; assay: Antimicrobial activity against rifaximin-resistant Clostridium difficile isolate 17 expressing RpoB H502N and I548M mutants by agar dilution method; summary of the method: as §4
[33] = test system: Clostridioides difficile; assay: Antimicrobial activity against Clostridium difficile isolate 60 by Etest; summary of the method: as §2
[34] = test system: Clostridioides difficile; assay: Antimicrobial activity against Clostridium difficile isolate 11 by Etest; summary of the method: as §6
[35] = test system: Clostridioides difficile; assay: Antimicrobial activity against Clostridium difficile isolate 32 by Etest; summary of the method: as §6
[36] = test system: Clostridioides difficile; assay: Antimicrobial activity against Clostridium difficile isolate 25 by agar dilution method; summary of the method: as §3
[37] = test system: Clostridioides difficile; assay: Antimicrobial activity against Clostridium difficile isolate 28 by Etest; summary of the method: as §6
[38] = test system: Clostridioides difficile; assay: Antimicrobial activity against rifaximin-resistant Clostridium difficile isolate 26 expressing RpoB R505K mutant by Etest; summary of the method: as §8
[39] = test system: Clostridioides difficile; assay: Antimicrobial activity against Clostridium difficile isolate 38 by Etest; summary of the method: as §6
[40] = test system: Clostridioides difficile; assay: Antimicrobial activity against Clostridium difficile isolate 8 by agar dilution method; summary of the method: as §7
[41] = test system: Clostridioides difficile; assay: Antimicrobial activity against Clostridium difficile isolate 6 by Etest; summary of the method: as §2
[42] = test system: Clostridioides difficile; assay: Antimicrobial activity against Clostridium difficile isolate 34 by agar dilution method; summary of the method: as §3
[43] = test system: Clostridioides difficile; assay: Antimicrobial activity against Clostridium difficile isolate 52 by Etest; summary of the method: as §2
[44] = test system: Clostridioides difficile; assay: Antimicrobial activity against Clostridium difficile isolate 23 by Etest; summary of the method: as §6
[45] = test system: Clostridioides difficile; assay: Antimicrobial activity against Clostridium difficile isolate 53 by Etest; summary of the method: as §2
[46] = test system: Clostridioides difficile; assay: Antimicrobial activity against Clostridium difficile isolate 56 by agar dilution method; summary of the method: as §1
[47] = test system: Clostridioides difficile; assay: Antimicrobial activity against Clostridium difficile isolate 55 by Etest; summary of the method: as §2
[48] = test system: Clostridioides difficile; assay: Antimicrobial activity against Clostridium difficile isolate 32 by agar dilution method; summary of the method: as §3
[49] = test system: Clostridioides difficile; assay: Antimicrobial activity against Clostridium difficile isolate 63 by agar dilution method; summary of the method: as §7
[50] = test system: Clostridioides difficile; assay: Antimicrobial activity against Clostridium difficile isolate 33 by Etest; summary of the method: as §6
[51] = test system: Clostridioides difficile; assay: Antimicrobial activity against Clostridium difficile isolate 20 by agar dilution method; summary of the method: as §3

CO[C@H]1/C=C/O[C@@]2(C)Oc3c(C)c(O)c4c(O)c(c(/C=N/N5CCN(C)CC5)c(O)c4c3C2=O)NC(=O)/C(C)=C\C=C\[C@H](C)[C@H](O)[C@@H](C)[C@@H](O)[C@@H](C)[C@H](OC(C)=O)[C@@H]1C [RIFAMPIN]
MIC [1]: 0.4 ng/mL (≈ 0.486 nM) | MIC [2]: < 2 ng/mL | MIC [3]: 0.9 ng/mL (≈ 1.09 nM) | MIC [4]: 0.9 ng/mL (≈ 1.09 nM) | MIC [5]: 128000 ng/mL (≈ 156000 nM) | MIC [6]: < 2 ng/mL | MIC [7]: 128000 ng/mL (≈ 156000 nM) | MIC [8]: > 256000 ng/mL | MIC [9]: < 2 ng/mL | MIC [10]: < 2 ng/mL | MIC [11]: < 2 ng/mL | MIC [12]: 0.9 ng/mL (≈ 1.09 nM) | MIC [13]: < 2 ng/mL | MIC [14]: 0.9 ng/mL (≈ 1.09 nM) | MIC [15]: < 2 ng/mL | MIC [16]: 0.06 ng/mL (≈ 0.0729 nM) | MIC [17]: > 32000 ng/mL | MIC [18]: < 2 ng/mL | MIC [19]: < 2 ng/mL | MIC [20]: 0.06 ng/mL (≈ 0.0729 nM) | MIC [21]: 4 ng/mL (≈ 4.86 nM) | MIC [22]: < 2 ng/mL | MIC [23]: 0.9 ng/mL (≈ 1.09 nM) | MIC [24]: 0.06 ng/mL (≈ 0.0729 nM) | MIC [25]: > 32000 ng/mL | MIC [26]: < 2 ng/mL | MIC [27]: 0.06 ng/mL (≈ 0.0729 nM) | MIC [28]: < 2 ng/mL | MIC [29]: < 2 ng/mL | MIC [30]: < 2 ng/mL | MIC [31]: 128000 ng/mL (≈ 156000 nM) | MIC [32]: > 256000 ng/mL | MIC [33]: < 2 ng/mL | MIC [34]: < 2 ng/mL | MIC [35]: < 2 ng/mL | MIC [36]: 0.9 ng/mL (≈ 1.09 nM) | MIC [37]: < 2 ng/mL | MIC [38]: > 32000 ng/mL | MIC [39]: < 2 ng/mL | MIC [40]: 0.06 ng/mL (≈ 0.0729 nM) | MIC [41]: < 2 ng/mL | MIC [42]: 0.9 ng/mL (≈ 1.09 nM) | MIC [43]: < 2 ng/mL | MIC [44]: < 2 ng/mL | MIC [45]: < 2 ng/mL | MIC [46]: 0.9 ng/mL (≈ 1.09 nM) | MIC [47]: < 2 ng/mL | MIC [48]: 0.9 ng/mL (≈ 1.09 nM) | MIC [49]: 0.4 ng/mL (≈ 0.486 nM) | MIC [50]: < 2 ng/mL | MIC [51]: 0.9 ng/mL (≈ 1.09 nM)
